Bioassay records from PubChem.
PERK inhibitor: human PERK inhibition, primary cell-based screen. Q9NZJ5. CHO PERK-DD fusion, SEAP luminescence translation reporter. inhibition, % at 5.6 µM. 220,000 compounds, 0.17% hits. AID 1416;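 active = inhibition above the mean inhibition of all tested compounds plus 3 SD, set separately per screening campaign, cut at about 2.9% in these data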;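 also: PERK kinase domain activated by AP20187 dimerizer at 100 nM; 0% = DMSO with dimerizer and 100% = rapamycin at 8.4 µM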
Mdm2 ligase inh: Mdm2 E3 ligase (human) inhibition. Q00987. cell-based MDM2 ubiquitination luciferase reporter, 2 h; 0 = plate control, 100 = twice control, blank-subtracted. signal enhancement, % at 5 µM. 210,000 compounds, 0.11% hits. AID 1230;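 active = signal enhancement of 30% or more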;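 also: luminescence tracks abundance of the self-degrading MDM2-luciferase fusion protein; higher signal means inhibition of MDM2 E3 ligase activity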
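system = mammalian cells stably expressing self-ubiquitinating, self-degrading MDM2 E3–luciferase fusion | quantity = 2000 cells per well seeded | incubation = 4 h cell settling then 2 h compound exposure, 37 °C | signal = SteadyLite luminescence, 15 min reagent step | benchmarks = plate control and blank wells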
Hck Nef HTS: inhibitors of human Hck kinase activated by Nef | P08631 | Recombinant Hck-YEEI plus Nef, Z-Lyte FRET kinase assay | inhibition, % at 20 µM | 220,000 compounds, 0.68% hits | AID 463187;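 active = Hck-Nef kinase inhibition above about 50%, limit read from the data; inactive = inhibition below that limit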;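 also: 0% = DMSO with Hck plus Nef and 100% = Hck alone without Nef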
TAG inh: triacylglycerol accumulation inhibition; H9c2 cells, Nile Red lipid (TAG) fluorescence; cells loaded with 200 µM oleic acid; inhibition, % at 12.5 µM; 230,000 compounds, 0.66% hits;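 active = pattern-corrected inhibition of lipid staining of at least 50% with the nuclear-stain viability signal not falling by more than 50%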;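 also: 0% = DMSO wells and 100% = triacsin C control wells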
PKD1 kinase inh: PKD1 (human) kinase inhibition; Q15139; PKD1 kinase fluorescence polarization assay; inhibition, % (no concentration beside the values); 200,000 compounds, 0.056% hits; AID 797; in the data active = inhibition above about 50%
Rad51 HR inh: blocks human Rad51 in homologous recombination | hRad51 DNA strand exchange, fluorescence dequenching | inhibition, % at 10 µM | 200,000 compounds, 0.085% hits | AID 1385;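 active = inhibition above 40% at the single screening dose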;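 also: 0% = DMSO control wells and 100% = blanks with heterologous ssDNA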
Target sequence (Q06609 whole entry, looked up): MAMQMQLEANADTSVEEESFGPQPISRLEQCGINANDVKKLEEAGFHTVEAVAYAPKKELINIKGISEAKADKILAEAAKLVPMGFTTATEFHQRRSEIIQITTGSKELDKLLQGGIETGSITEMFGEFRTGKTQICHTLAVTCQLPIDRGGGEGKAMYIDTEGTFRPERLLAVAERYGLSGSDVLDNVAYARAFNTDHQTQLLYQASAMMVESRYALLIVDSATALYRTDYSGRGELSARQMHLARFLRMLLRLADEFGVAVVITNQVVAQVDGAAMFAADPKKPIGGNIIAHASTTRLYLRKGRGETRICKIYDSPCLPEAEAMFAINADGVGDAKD
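Material: Human Rad51 nucleoprotein filaments preassembled on unlabelled ssDNA | Also added: Labelled 47-mer dsDNA for strand exchange | Dosing: Single dose, 10 µM final compound | Schedule: 30-min compound preincubation and 15-min exchange, both room temperature | Technique: Fluorescence dequenching at 485/520 nm | Measure: Percent inhibition relative to plate controls and blanks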
* hit, by the source's call; . = no result given; + = active, no number; ! = not confirmed by another sample. Hits are enriched below; roughly 1.3% of the tested compounds scored in any of these assays.

SMILES	PERK inhibitor	Mdm2 ligase inh	Hck Nef HTS	TAG inh	PKD1 kinase inh	Rad51 HR inh
O=C(Nc1ccccc1)N1CCSc2cc(Cl)ccc21	3.1*	-19	0	.	-15	-9
Brc1ccc(-c2cnc(-c3cccs3)o2)cc1	1	32*	0	21	1	-4
O=c1c(C=Nc2cccc(C(F)(F)F)c2)c[nH]n1-c1cccc(Cl)n1	4.3*	4	16	1	1	-7
Cc1ccccc1C(=O)NNC(=O)C1CC(=O)N(c2ccc3c(c2)OCCO3)C1 (stereo unspecified)	.	.	.	25	.	.
CC(=O)NC1C(=O)N=C(SCC(=O)NC(C)c2ccccc2)NC1=O (stereo unspecified)	2	34*	1	.	1	.
CN(C)CCCN1c2ccc3ccccc3c2Sc2cccc(Cl)c21	.	.	.	38	.	.
CC(C)(C)OC(=O)N1CCC(c2cc(=O)n3[nH]cc(C(=O)NC4CCCC4)c3n2)CC1	3.2*	-11	1	-9	-1	1
O=c1cc(-c2ccc(F)cc2)[nH][nH]1	1	-15	2	.	10	2
CCc1nnc(SCC(=O)N2CCc3ccccc32)n1CC	.	.	.	-8	.	.
O=C(NCCc1ccccc1)C1CCN(C2CCN(Cc3ccc(CO)o3)CC2)CC1	1	38*	18	8	4	0
Oc1ccc(C=NNc2ccccn2)c(O)c1	.	.	.	53*	.	.
Cc1ccc(S(=O)(=O)NC(=O)Nc2ccc(N(C)C)cc2)cc1	.	.	.	60*	.	.
O=C(Cc1ncon1)Nc1ccc(F)c(F)c1F	3.6*	-12	-5	8	.	8
CCOC(=O)C1(C(=O)OCC)CC1c1ccccc1 (stereo unspecified)	0	-8	1	-1	5	58*
Cc1nn(-c2ccccc2)c(Cl)c1/C=N/NC(N)=O	0	-4	12	4	.	-1
CCCCN(CC)Cc1c(O)ccc2c3c(c(=O)oc12)CCC3	-1	-8	+	-1	.	.
CC1(C)Cc2ccccc2C(/C(=N\Nc2cccc(Cl)c2)C(N)=O)=N1	0	-8	26	.	-6	3
O=C(Nc1cccc(Cl)c1)N1CCSc2cc(Cl)ccc21	1	-14	0	.	-4	-3
COc1cc(C(=O)OCCN2CCCCC2)ccc1O	1	-18	0	.	3	-11
COc1ccc(-c2nn(C)c3sc(C(=O)NCc4ccco4)cc23)cc1OC	0	-8	-2	4	-7	-3
O=C(N/N=C/C(Cl)=C/c1ccc([N+](=O)[O-])cc1)C(=O)Nc1ccc(C(=O)O)cc1	0	-10	75*	-3	.	15
COc1ccc(NC(=O)c2cc3c([nH]c4ccccc43)c(C)n2)cc1	0	3	7	.	3	10
CCCC1=Nc2cc(C(=O)NCCCOCC)ccc2Sc2ccccc21	0	-1	-3	79*	-14	2
O=C(COC(=O)C1CC(=O)N(Cc2ccccc2)C1)Nc1cccc([N+](=O)[O-])c1 (stereo unspecified)	.	.	.	-4	.	.
CCn1c2ccccc2c2cc([N+](=O)[O-])ccc21	1	-11	17	-3	-3	-3
SMILES	PERK inhibitor	Mdm2 ligase inh	Hck Nef HTS	TAG inh	PKD1 kinase inh	Rad51 HR inh
CC(OC(=O)c1ccc(S(C)(=O)=O)c([N+](=O)[O-])c1)C(=O)NC1C2CC3CC(C2)CC1C3 (stereo unspecified)	.	.	.	65*	.	.
Cc1cc2c(NC(=O)Nc3ccc(F)cc3)cccc2nn1	3.4*	-4	-15	-2	.	-9
COP(=O)(OC)C(NC(=O)Nc1ccccc1)c1ccccc1 (stereo unspecified)	1	-7	4	4	.	-10
COc1ccc(C(=O)N2CCN(C(=O)c3cc(OC)c(OC)c(OC)c3)CC2)cc1	1	-9	0	9	-8	.
CC(C)CN1CCN(C(=O)COC(=O)c2ccc(S(C)(=O)=O)c([N+](=O)[O-])c2)CC1	.	.	.	65*	.	.
Cc1cc(O)c(C=O)c2c1C(=O)Oc1c(CO)c(O)c3c(c1O2)C(O)OC3=O (stereo unspecified)	0	3	33	.	12	66*
COc1ccc(-c2csc3nc(C)nc(N4CCN(c5ccc(C(C)=O)cc5)CC4)c23)cc1OC	0	-6	-3	2	4	2
O=c1c2ccccc2n(CC(O)CN2CCCCC2)c2ccccc12 (stereo unspecified)	-2	-15	154*	1	.	20
O=C(CN1CCCCCC1)Nc1ccccc1Oc1ccccc1	1	-10	4	-21	-4	5
NC(=O)c1c(NC(=O)C2CCCO2)sc2c1CCCC2 (stereo unspecified)	0	34*	0	.	-5	-7
CCc1ccccc1NC(=S)N(CCOC)C(C)c1ccco1 (stereo unspecified)	0	.	22	2	.	29
CSCCC(NC(=O)COc1ccccc1)C(=O)N1CCOCC1 (stereo unspecified)	.	.	.	1	.	.
CCOC(=O)C1[C@H]2C(=O)N(CCCOC)C[C@]23C=C[C@H]1O3 (stereo partly specified)	1	-10	-1	.	-3	-3
CC(C)Oc1ccc(C(=O)NC(=S)N2CCOCC2)cc1	0	53*	7	.	1	.
Cc1ccc(/C=[N+](/C)[O-])cc1	2	0	24	-6	3	14
CCCCOC(=O)C(C)Nc1n[nH]c(=O)[nH]c1=O (stereo unspecified)	2.9*	-7	0	-5	-9	5
O=C(NCC1CCCO1)c1ccc(Br)o1 (stereo unspecified)	2	-6	-11	8	1	41*
CCN(CC)C(=O)COc1ccc(/C(C)=N/Nc2ncc(Cl)cc2Cl)cc1	1	0	9	-3	.	14
COc1ccc(C(C)=O)cc1CSc1ccc(S(=O)(=O)N2CCOCC2)cn1	.	.	.	2	.	.
O=C(N[C@@H](Cc1ccc(O)cc1)C(=O)O)c1ccncc1	.	.	.	0	.	1
Cc1ccc(NC(=O)C(=Cc2ccc(C(=O)O)cc2)C(=O)Nc2ccc(C)cc2C)c(C)c1	-1	-8	16	56*	.	3
CN(C)CCOc1ccc(-c2c(-c3ccsc3)sc3ccccc23)cc1	.	.	.	21	.	.
COCCn1c(=N)c(C(=O)NCCc2ccccc2)cc2c(=O)n3cccc(C)c3nc21	-1	.	104*	9	6	9
C/C(=N/NC(N)=S)c1cc2ccc(O)cc2oc1=O	2	-6	187*	-11	.	-204
CCCN(CC(=O)NC(=O)NCc1ccccc1)CC(=O)Nc1ccc(F)c(F)c1F	.	.	.	11	.	.
O=C(CN1C(=O)c2ccccc2S1(=O)=O)Nc1cccc(S(=O)(=O)N2CCCCC2)c1	.	.	.	-6	.	.
CCOc1ccc(NC(=O)c2cc(S(=O)(=O)N3CCCCC3)c[nH]2)cc1	.	.	.	10	.	.
